This note sets out measurements from ChEMBL document CHEMBL1828498, “Identification and characterization of a novel integrin-linked kinase inhibitor” (J Med Chem, 2011).

The source made the active and inactive calls. How the calls were made is not given here.

For experiment [1], the system named is 3-phosphoinositide dependent protein kinase-2, PDK2. The experiment is described as follows: Inhibition of PDK2 in human PC3 cells assessed as Akt Ser-473 dephosphorylation by Western blot analysis. Conditions: PC-3. The format is functional, cell-based. In a few lines: (§1)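 Cells exposed 24 h in 5% FBS medium, final DMSO 0.1%; lysed in 1% SDS/10 mM EDTA/50 mM Tris pH 8.1, equal protein on SDS-PAGE, nitrocellulose, primary antibody 1:1000 at 4°C for 2 h, HRP secondary 1:5000, ECL detection; blots representative of three independent experiments.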

The target in experiment [2] is T1, 3-phosphoinositide-dependent protein kinase 1 (Homo sapiens) (UniProt O15530).
T1 sequence (whole entry): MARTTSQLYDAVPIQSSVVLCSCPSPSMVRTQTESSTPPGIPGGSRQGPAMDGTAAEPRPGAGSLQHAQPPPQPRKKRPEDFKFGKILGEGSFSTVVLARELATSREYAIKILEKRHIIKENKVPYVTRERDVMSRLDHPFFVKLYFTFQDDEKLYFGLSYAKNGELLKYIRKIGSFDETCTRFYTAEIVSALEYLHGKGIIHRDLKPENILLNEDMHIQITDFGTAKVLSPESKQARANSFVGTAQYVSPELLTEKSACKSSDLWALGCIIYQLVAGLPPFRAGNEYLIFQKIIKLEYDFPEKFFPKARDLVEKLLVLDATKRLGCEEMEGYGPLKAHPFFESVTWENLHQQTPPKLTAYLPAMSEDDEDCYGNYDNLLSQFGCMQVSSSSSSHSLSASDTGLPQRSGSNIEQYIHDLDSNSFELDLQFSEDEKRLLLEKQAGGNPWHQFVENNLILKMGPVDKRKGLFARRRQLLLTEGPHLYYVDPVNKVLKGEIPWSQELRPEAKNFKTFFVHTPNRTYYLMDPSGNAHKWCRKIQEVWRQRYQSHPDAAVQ
The experiment is described as follows: Inhibition of PDK2 in human PC3 cells assessed as Akt Thr-308 dephosphorylation by Western blot analysis. The format is functional, cell-based. Conditions: PC-3. The procedure, abridged: as §1
On the technique in general: A western blot detects proteins with antibodies after separation by electrophoresis.

Regarding `N#Cc1cccc(C(=O)N2CCN(c3ccc(-n4nc(C(F)(F)F)cc4-c4ccc5c(ccc6ccccc65)c4)cc3)CC2)c1`, the inhibition result in experiment [1] and in experiment [2] was “inactive” throughout.

Regarding `NS(=O)(=O)Nc1ccc(-n2nc(C(F)(F)F)cc2-c2ccc3c(ccc4ccccc43)c2)cc1`, the inhibition result in experiment [1] and in experiment [2] was “inactive” each time.

On to `NCC(=O)Nc1ccc(-n2nc(C(F)(F)F)cc2-c2ccc3c(c2)oc2ccccc23)cc1`, for which the inhibition entry in experiment [1] and in experiment [2] was “inactive” throughout.

Turning to `CCC(C)C(N)C(=O)Nc1ccc(-n2nc(C(F)(F)F)cc2-c2ccc(-c3ccc(C(F)(F)F)cc3)cc2)cc1` (stereo not drawn), the inhibition entry in experiment [1] and in experiment [2] was “inactive” throughout.

In the case of `NCCC(=O)Nc1ccc(-n2nc(C(F)(F)F)cc2-c2ccc(-c3ccc(C(F)(F)F)cc3)cc2)cc1`, the inhibition entry in experiment [1] and in experiment [2] was “inactive” in each case.

Take `NCCC(=O)Nc1ccc(-n2nc(C(F)(F)F)cc2-c2ccc3c(ccc4ccccc43)c2)cc1`: the inhibition entry in experiment [1] and in experiment [2] was “inactive” in each case.

Turning to `CNC(=O)c1cc(-c2ccc3c(ccc4ccccc43)c2)n(-c2ccc(NC(=O)CCN)cc2)n1`, the inhibition entry in experiment [1] and in experiment [2] was “inactive” in each case.

As to `COc1cc([N+](=O)[O-])ccc1S(=O)(=O)N1CCN(c2ccc(-n3nc(C(F)(F)F)cc3-c3ccc4c(ccc5ccccc54)c3)cc2)CC1`, the inhibition entry in experiment [1] and in experiment [2] was “inactive” in each case.

Regarding `CNC(=O)c1cc(-c2ccc3c(ccc4ccccc43)c2)n(-c2ccc(NC(=O)CN)cc2)n1`, the inhibition result in experiment [1] and in experiment [2] was “inactive” each time.

Consider `CC(=O)c1cc(C(=O)N2CCN(c3ccc(-n4nc(C(F)(F)F)cc4-c4ccc5c(ccc6ccccc65)c4)cc3)CC2)ccc1Cl`, for which the inhibition result in experiment [1] and in experiment [2] was “inactive” in each case.

Turning to `CCNC(=O)CCc1cc(-c2ccc(-c3ccc(C(F)(F)F)cc3)cc2)n(-c2ccc(N3CCNCC3)cc2)n1`, the inhibition entry in experiment [1] was “Active”. The inhibition entry in experiment [2] was “inactive”.

For the molecule `CC(C)CC(N)C(=O)Nc1ccc(-n2nc(C(F)(F)F)cc2-c2ccc(-c3ccc(C(F)(F)F)cc3)cc2)cc1` (stereo not drawn), the inhibition result in experiment [1] and in experiment [2] was “inactive” throughout.

Consider `CC(C)NC(=O)c1cc(-c2ccc(-c3ccc(C(F)(F)F)cc3)cc2)n(-c2ccc(NC(=O)CCN)cc2)n1`, for which the inhibition entry in experiment [1] and in experiment [2] was “inactive” each time.

In the case of `NC(Cc1ccccc1)C(=O)Nc1ccc(-n2nc(C(F)(F)F)cc2-c2ccc(-c3ccc(C(F)(F)F)cc3)cc2)cc1` (stereo not drawn), the inhibition result in experiment [1] and in experiment [2] was “inactive” in each case.

With `NC(=O)CNc1ccc(-n2nc(C(F)(F)F)cc2-c2ccc3c(ccc4ccccc43)c2)cc1`, the inhibition entry in experiment [1] and in experiment [2] was “inactive” throughout.

As to `NC(=O)CCNc1ccc(-n2nc(C(F)(F)F)cc2-c2ccc3c(ccc4ccccc43)c2)cc1`, the inhibition entry in experiment [1] and in experiment [2] was “inactive” in each case.

On to `CNC(=O)c1cc(-c2ccc(-c3ccc(C(F)(F)F)cc3)cc2)n(-c2ccc(N3CCNCC3)cc2)n1`, for which the inhibition entry in experiment [1] and in experiment [2] was “inactive” each time.

Take `CNC(=O)CCc1cc(-c2ccc(-c3ccc(C(F)(F)F)cc3)cc2)n(-c2ccc(NC(=O)CCN)cc2)n1`: the inhibition result in experiment [1] and in experiment [2] was “inactive” in each case.

Take `CNC(=O)CCc1cc(-c2ccc(-c3ccc(C(F)(F)F)cc3)cc2)n(-c2ccc(N3CCOCC3)cc2)n1`: the inhibition result in experiment [1] and in experiment [2] was “inactive” in each case.

`CC(=O)c1ccc(S(=O)(=O)N2CCN(c3ccc(-n4nc(C(F)(F)F)cc4-c4ccc5c(ccc6ccccc65)c4)cc3)CC2)cc1`: the inhibition entry in experiment [1] and in experiment [2] was “inactive” throughout.

`NCCCC[C@H](N)C(=O)Nc1ccc(-n2nc(C(F)(F)F)cc2-c2ccc(-c3ccc(C(F)(F)F)cc3)cc2)cc1`: the inhibition result in experiment [1] and in experiment [2] was “inactive” in each case.

For the molecule `O=C(c1ccc(Cl)c([N+](=O)[O-])c1)N1CCN(c2ccc(-n3nc(C(F)(F)F)cc3-c3ccc4c(ccc5ccccc54)c3)cc2)CC1`, the inhibition result in experiment [1] and in experiment [2] was “inactive” each time.

Take `COc1ccc(S(=O)(=O)N2CCN(c3ccc(-n4nc(C(F)(F)F)cc4-c4ccc5c(ccc6ccccc65)c4)cc3)CC2)cc1`: the inhibition entry in experiment [1] and in experiment [2] was “inactive” each time.

Consider `CNC(=O)c1cc(-c2ccc(-c3ccc(C(F)(F)F)cc3)cc2)n(-c2ccc(NC(=O)CCN)cc2)n1`, for which the inhibition result in experiment [1] and in experiment [2] was “inactive” in each case.

`NCCC(=O)Nc1ccc(-n2nc(C(F)(F)F)cc2-c2ccc3ccc4ccccc4c3c2)cc1`: the inhibition result in experiment [1] and in experiment [2] was “inactive” throughout.

As to `CCNC(=O)c1cc(-c2ccc3ccc4ccccc4c3c2)n(-c2ccc(NC(=O)CCN)cc2)n1`, the inhibition result in experiment [1] and in experiment [2] was “inactive” each time.

Turning to `O=[N+]([O-])c1ccc(S(=O)(=O)N2CCN(c3ccc(-n4nc(C(F)(F)F)cc4-c4ccc5c(ccc6ccccc65)c4)cc3)CC2)c([N+](=O)[O-])c1`, the inhibition entry in experiment [1] and in experiment [2] was “inactive” each time.

Turning to `CCNC(=O)CCc1cc(-c2ccc(-c3ccc(C(F)(F)F)cc3)cc2)n(-c2ccc(NC(=O)CCN)cc2)n1`, the inhibition result in experiment [1] and in experiment [2] was “inactive” in each case.

Regarding `N#Cc1ccc(C(=O)N2CCN(c3ccc(-n4nc(C(F)(F)F)cc4-c4ccc5c(ccc6ccccc65)c4)cc3)CC2)cc1`, the inhibition result in experiment [1] and in experiment [2] was “inactive” each time.

On to `NS(=O)(=O)c1ccc(-n2nc(C(F)(F)F)cc2-c2ccc3c(ccc4ccccc43)c2)cc1`, for which the inhibition result in experiment [1] and in experiment [2] was “inactive” each time.

In the case of `O=C(c1cccc([N+](=O)[O-])c1)N1CCN(c2ccc(-n3nc(C(F)(F)F)cc3-c3ccc4c(ccc5ccccc54)c3)cc2)CC1`, the inhibition entry in experiment [1] and in experiment [2] was “inactive” each time.

As to `CCNC(=O)c1cc(-c2ccc3ccc4ccccc4c3c2)n(-c2ccc(NC(=O)CN)cc2)n1`, the inhibition result in experiment [1] and in experiment [2] was “inactive” each time.

As for `NCC(=O)Nc1ccc(-n2nc(C(F)(F)F)cc2-c2ccc3ccc4ccccc4c3c2)cc1`, the inhibition entry in experiment [1] and in experiment [2] was “inactive” each time.

For `NCCC(=O)Nc1ccc(-n2nc(C(F)(F)F)cc2-c2ccc3c(c2)oc2ccccc23)cc1`, the inhibition entry in experiment [1] and in experiment [2] was “inactive” throughout.

Take `NC(=O)c1cccc(C(=O)N2CCN(c3ccc(-n4nc(C(F)(F)F)cc4-c4ccc5c(ccc6ccccc65)c4)cc3)CC2)c1`: the inhibition entry in experiment [1] and in experiment [2] was “inactive” in each case.

As to `O=[N+]([O-])c1ccc(S(=O)(=O)N2CCN(c3ccc(-n4nc(C(F)(F)F)cc4-c4ccc5c(ccc6ccccc65)c4)cc3)CC2)cc1`, the inhibition result in experiment [1] and in experiment [2] was “inactive” each time.

On to `CCNC(=O)c1cc(-c2ccc(-c3ccc(C(F)(F)F)cc3)cc2)n(-c2ccc(NC(=O)CCN)cc2)n1`, for which the inhibition result in experiment [1] and in experiment [2] was “inactive” in each case.

Take `CNC(=O)CCc1cc(-c2ccc3c(ccc4ccccc43)c2)n(-c2ccc(N3CCNCC3)cc2)n1`: the inhibition result in experiment [1] and in experiment [2] was “inactive” in each case.

On to `O=C(c1ccncc1)N1CCN(c2ccc(-n3nc(C(F)(F)F)cc3-c3ccc4c(ccc5ccccc54)c3)cc2)CC1`, for which the inhibition entry in experiment [1] and in experiment [2] was “inactive” throughout.

In the case of `CC(=O)Nc1ccc(S(=O)(=O)N2CCN(c3ccc(-n4nc(C(F)(F)F)cc4-c4ccc5c(ccc6ccccc65)c4)cc3)CC2)cc1`, the inhibition entry in experiment [1] and in experiment [2] was “inactive” each time.

As to `O=C(c1ccc([N+](=O)[O-])cc1)N1CCN(c2ccc(-n3nc(C(F)(F)F)cc3-c3ccc4c(ccc5ccccc54)c3)cc2)CC1`, the inhibition result in experiment [1] and in experiment [2] was “inactive” each time.

With `O=C(c1ccc(OC(F)(F)F)cc1)N1CCN(c2ccc(-n3nc(C(F)(F)F)cc3-c3ccc4c(ccc5ccccc54)c3)cc2)CC1`, the inhibition entry in experiment [1] and in experiment [2] was “inactive” throughout.

As to `CNC(=O)CCc1cc(-c2ccc(-c3ccc(C#N)cc3)cc2)n(-c2ccc(N3CCNCC3)cc2)n1`, the inhibition entry in experiment [1] and in experiment [2] was “inactive” throughout.

In the case of `CNC(=O)c1cc(-c2ccc3ccc4ccccc4c3c2)n(-c2ccc(NC(=O)CN)cc2)n1`, the inhibition result in experiment [1] and in experiment [2] was “inactive” each time.
